Reference: ChEMBL document CHEMBL1146475, “Spasmolytic effects, mode of action, and structure-activity relationships of stilbenoids from Nidema boothii” (J Nat Prod, 2004)
Activity calls are given as the source filed them. No cut-off for these calls is given here.

Experiments:
[1] = Inhibition of bovine brain CaM-dependent PDE assessed as inorganic phosphate release in presence of bovine brain calmodulin; design: species or system Bos taurus
How it was run: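 Bovine-brain CaM (0.2 µg) preincubated 3 min with 0.015 units CaM-deficient bovine-brain PDE in buffer with 0.3 units 5′-nucleotidase, 45 mM Tris-HCl, 5.6 mM Mg acetate, 45 mM imidazole, 2.5 mM CaCl2, pH 7.0; reaction started with 100 µL 10.8 mM cAMP, run 30 min. Phosphate measured by Sumner method at 660 nm. IC50 from concentration-inhibition curves, mean ±SEM of at least three experiments.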

Ileum [2] = experiment: Spasmolytic activity in guinea pig ileum assessed as inhibition of spontaneous contraction; assay type: functional, tissue-based; conditions: Cavia porcellus
How it was run: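 Ileum from male guinea-pigs (600-800 g) in Krebs-Henseleit, pH 7.4, isometric tension recorded. After 30 min stabilization and 10 min control period, DMSO-dissolved compound added, one concentration per segment, and recorded 10 min. Inhibition from area under curve of frequency and amplitude. Mean ±SEM of six experiments; IC50 by nonlinear curve fitting.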

Calmodulin (Bos taurus) = Calmodulin (Bos taurus) (UniProt P62157); experiment: Binding affinity to bovine brain calmodulin by electrophoretic mobility assay in presence of calcium chloride
How it was run: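 CaM pretreated 1.5 h at 30 °C with CaCl2, then test compound (0.33 µg in DMSO) applied; interaction judged from CaM band mobility on 15% polyacrylamide gel electrophoresis.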

Ileum [3] = experiment: Spasmolytic activity in guinea pig ileum assessed as inhibition of spontaneous contraction relative to papaverine; assay type: functional, Cavia porcellus
Ileum [4] = experiment: Spasmolytic activity in guinea pig ileum assessed as inhibition of spontaneous contraction in presence of L-NAME; assay type: functional, tissue-based; conditions: Cavia porcellus
How it was run: (§1)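 Guinea-pig ileum spontaneous-contraction assay (male, 600-800 g, Krebs-Henseleit pH 7.4, isometric tension, 10 min responses, AUC-based inhibition) run in the presence of L-NAME (500 µM) or ODQ (100 µM). Concentration-response curves as mean ±SEM of six data.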

Ileum [5] = experiment: Spasmolytic activity in guinea pig ileum assessed as inhibition of spontaneous contraction in presence of ODQ; assay type: functional, tissue-based; conditions: Cavia porcellus; how it was run: as §1

Structure (SMILES)	IC50 [1]	Emax (Ileum [2])	IC50 (Ileum [2])	Activity (Calmodulin (Bos taurus))	Ratio IC50 (Ileum [3])	Activity (Ileum [4])	Activity (Ileum [5])
COc1ccc(CCc2ccccc2)cc1O	21200 nM	82.2%	1290 nM	Active	3.28	–	–
COc1cc2ccc3c(OC)c(O)ccc3c2c(OC)c1O	–	–	450 nM	–	–	–	–
COc1cc(O)cc(CCc2ccc(OC)c(O)c2)c1	9000 nM	66.5%	140 nM	Active	31.33	–	–
Oc1cccc(CCc2cc(O)cc(O)c2)c1	–	78.5%	2360 nM	Active	1.78	–	–
COC1=CC(=O)C2=C(CCc3cc(O)ccc32)C1=O [EPHEMERANTHOQUINONE]	10900 nM	–	–	Active	–	–	–
COc1cc(O)c2c(c1)CCc1cc(O)ccc1-2 [LUSIANTHRIDIN]	–	–	410 nM	–	–	–	–
CN(C)CCCN1c2ccccc2Sc2ccc(Cl)cc21 [CHLORPROMAZINE]	10300 nM	81.8%	180 nM	–	23.5	–	–
COc1ccc(Cc2nccc3cc(OC)c(OC)cc23)cc1OC [PAPAVERINE]	–	91.8%	4230 nM	–	–	–	–
COc1cc(CCc2ccc(O)c(OC)c2)cc(OC)c1	–	76.4%	1390 nM	Active	3.05	–	–
COc1cc(O)cc(CCc2ccc(O)cc2)c1	10100 nM	85%	140 nM	Active	30.85	–	–
Oc1cc(O)cc(CCc2ccccc2)c1 [DIHYDROPINOSYLVIN]	36600 nM	83.3%	1490 nM	Active	2.84	–	–
COc1cc(CCc2cc(OC)c(O)c(OC)c2)ccc1O [MOSCATILIN]	–	73.6%	560 nM	–	7.65	–	–
COc1cccc(CCc2cc(OC)cc(OC)c2)c1	–	75.6%	960 nM	Active	4.41	–	–
COc1cc(O)cc(CCc2cccc(O)c2)c1 [BATATASIN III]	13300 nM	67.5%	240 nM	Active	17.62	inactive	inactive
Oc1cc(O)cc(CCc2ccc(O)c(O)c2)c1	–	53.6%	850 nM	Active	4.94	–	–
COc1cccc(CCc2cc(O)cc(OC)c2)c1	–	58.6%	1280 nM	Active	3.3	–	–
COc1ccc(CCc2cc(O)cc(O)c2)cc1O	–	51.8%	700 nM	Active	5.99	–	–
COc1cc(O)cc(CCc2ccc(OC)c(OC)c2)c1	–	66%	580 nM	Active	7.32	–	–
COc1cc(O)cc(CCc2ccc(O)c(OC)c2)c1 [GIGANTOL]	7000 nM	81.3%	260 nM	Active	16.26	inactive	inactive
COc1cc(CCc2ccc(OC)c(OC)c2)cc(OC)c1	–	84.9%	620 nM	Active	6.82	–	–
COC1=CC(=O)CC12CCc1cccc(O)c1C2=O (stereo not given) [NIDEMONE]	3200 nM	–	–	Active	–	–	–
Oc1ccc(CCc2cc(O)cc(O)c2)cc1 [DIHYDRORESVERATROL]	–	64.1%	1750 nM	Active	2.42	–	–
